Only some compounds are listed: those with a hit (about 3.5% of all), similar ones and a draw of the others.
FLuc inhib CS – firefly luciferase enzyme inhibitors, primary screen, artefact control for luciferase-based inhibitor screens, biochemical, luminescence, ATPLite | 10 min | inhibition, % at 10 µM | 200,000 tested, 1.5% active;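 active = inhibition above about 50% when tested at 10 µM, limit read from the data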
Target sequence (P08659 whole entry, looked up): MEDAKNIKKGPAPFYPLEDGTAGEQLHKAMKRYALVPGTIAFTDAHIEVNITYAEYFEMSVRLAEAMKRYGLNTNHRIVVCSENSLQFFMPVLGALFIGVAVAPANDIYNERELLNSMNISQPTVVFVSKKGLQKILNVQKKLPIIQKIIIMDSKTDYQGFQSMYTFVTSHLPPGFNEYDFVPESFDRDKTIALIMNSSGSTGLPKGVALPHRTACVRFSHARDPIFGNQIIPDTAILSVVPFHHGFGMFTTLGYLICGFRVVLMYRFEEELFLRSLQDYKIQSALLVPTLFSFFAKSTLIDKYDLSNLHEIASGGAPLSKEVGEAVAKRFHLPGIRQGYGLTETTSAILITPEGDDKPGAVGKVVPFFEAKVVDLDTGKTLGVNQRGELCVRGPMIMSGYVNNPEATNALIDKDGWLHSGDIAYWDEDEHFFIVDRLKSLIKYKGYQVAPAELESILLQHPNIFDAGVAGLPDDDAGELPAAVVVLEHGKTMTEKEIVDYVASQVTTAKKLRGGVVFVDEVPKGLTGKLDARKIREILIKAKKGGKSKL
Pf gamet viab – late stage P. falciparum gametocyte viability inhibitors, primary screen, ATP luminescence, HTS. P. falciparum stage V gametocytes, 24 h. inhibition, % at 10.9 µM. 150,000 tested, 0.065% active. AID 743093, 2013;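 active = inhibition above the mean plus 3 SD of compounds within the control limits, set per campaign, cut at about 38% in these data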;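 note: 0% = DMSO wells and 100% = medium only without gametocytes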
FLuc stim CS – FLuc activators, initial screening, artefact control for FLuc-dependent activation tests, biochemical, ATPlite luminescence | Luciferin 4-monooxygenase (Photinus pyralis), P08659 | ATPlite luciferase biochemical, 10 min; 0 = ATP-free wells, 1 = DMSO control | activation factor at 10 µM | 200,000 tested, under 10 active;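 active = luciferase activation factor, scaled between plate controls, of at least 2 with compound at 10 µM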
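assay system = Luciferase/luciferin detection reagent, cell-free biochemical luciferase assay | also added = ATP substrate | times = 10 min post-reagent at room temperature | measured by = luminescence from luciferase reaction | measure = luciferase activation, seen as luminescence increase over controls | benchmarks = low control with PBS replacing ATP, high control enzyme plus ATP without compound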
APP 5'UTR act – activators of APP 5'UTR luciferase reporter, primary screen, SH-SY5Y cells; SH-SY5Y APP 5'UTR luciferase reporter, luminescence; zero percent = DMSO vehicle wells; activation, % at 2 µM; 190,000 tested, 1% active;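 active = activation above a set limit, based on mean plus 3 SD of controls, cut at about 140% in these data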
STAT1 activator – STAT1 signaling activators, primary screen, cell-based, HTS, luciferase reporter; NIH 3T3 STAT1-luciferase reporter, IFN-gamma, luminescence; 100% = IFN-gamma alone, no compound; 200,000 tested, 2.6% active; activation (% of control), % at 5.5 µM; AID 932, 2007;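 active = activation above the screen-wide mean activation plus 3 SD, cut at about 130% in these data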;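 note: raw ratio to IFN-gamma control signal so 100% means no change and 0% no light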
NF-kB neuron act – activators of NF-kB expression in neurons, primary screen, cell-based, HTS; human neuronal cells, NF-kB reporter expression; hits give high values; fold change at 12.5 µM; 190,000 tested, 1.6% active; AID 1239, 2008; in the data active = fold change above about 3.3
* hit, by the source's call; nt = no result shown.

SMILES | FLuc inhib CS | Pf gamet viab | FLuc stim CS | APP 5'UTR act | STAT1 activator | NF-kB neuron act
O=C(Nc1ccc(Cl)cn1)c1ccccc1F | 41.9 | nt | 0.6 | 182.9* | 132.8* | 2.86
O=C1c2cccc3cccc(c23)C(=O)N1Cc1cccnc1 | nt | -24.9 | nt | nt | nt | nt
O=C(N/N=C1\CCCc2ccccc21)c1ccccc1Cl | 11.2 | -6.7 | 0.9 | -15.3 | 122.4 | 1.72
COc1cccc(-c2nnc(NC(=O)c3cccs3)s2)c1 | 33.4 | 7.3 | 0.7 | 40.8 | 138.4* | 1.82
CC(C)CCn1cnc2c(sc3nc4c(cc32)CSC(C)(C)C4)c1=O | 8.4 | 2.7 | 0.9 | 230.9* | 117.7 | 0.99
O=C(/C=C/c1cccs1)c1ccc(NC(=O)c2cccc(Br)c2)cc1 | -1.6 | -10.1 | 1 | 18.1 | 100.5 | 1.19
CCC(=O)Nc1cccc(-n2nnnc2SCC(=O)N(C(C)C)C(C)C)c1 | -7.2 | 15.4 | 1.1 | -1.9 | 94.6 | 0.99
Cc1ccc(NC(=O)c2ccc(OC(=O)c3cc4ccccc4o3)cc2)cc1 | -2.5 | nt | 1 | 38.3 | 134.5* | 1.87
C/C(=C\c1ccccc1)C(=O)NCCc1ccccc1 | 33.8 | -15.8 | 0.7 | 177.4* | 105.2 | 4.52*
CCN(CCO)C(=O)C12CCC(C)(C(=O)C1)C2(C)C (centres undefined) | -5.4 | -18.9 | 1.1 | -14.8 | 94.4 | 0.95
O=C(N/C=C/c1ccccc1)Nc1ccc(Cl)cc1 | 6.0 | 5.1 | 0.9 | 57.8 | 141.0* | 1.34
COC(=O)c1c(-c2ccccc2)csc1N1C(=O)Nc2ccccc2N1O | 71.3* | 0.1 | 0.3 | 7.8 | 114.2 | 1.78
CC(CCc1ccccc1)OS(N)(=O)=O (centres undefined) | nt | 0.6 | nt | nt | nt | nt
NNC(=O)c1sc(-c2ccc(Cl)cc2)cc1N | 0.8 | 22.8 | 1 | 6.7 | 134.5* | 1.13
CCCN1C(=O)C(O)(c2c(C)[nH]c3ccccc23)c2ccccc21 (centres undefined) | nt | -12.2 | nt | nt | nt | nt
Cc1cc(C)nc(N/N=C/c2sccc2C)n1 | 10.9 | nt | 0.9 | 21.5 | 115.4 | 1.26
Cc1ccc(NC(=S)c2ccccc2)cc1 | 34.9 | nt | 0.7 | 61.8 | 139.2* | 2.29
Cc1ccc2nc(-c3ccc(NC(=O)CNC4CC4)cc3)sc2c1 | 17.5 | -22.1 | 0.8 | 199.0* | 114.5 | 5.33*
Cn1c(C(=O)Nc2ccccc2)cc2sccc21 | 17.5 | nt | 0.8 | 32.5 | 112.3 | 1.57
CC(C)(C)c1nnc(NC(=O)c2cccs2)s1 | 30.4 | nt | 0.7 | 68.3 | 134.2* | 3.43*
CC(=O)c1ccc(NC(=O)CSc2nc(N)c3cc4c(nc3n2)CCCC4)cc1 | 48.2 | 11.6 | 0.5 | 38.5 | 119.8 | 1.43
O=C(CCS(=O)(=O)c1ccc(Br)cc1)NC1CCCC1 | -5.9 | nt | 1.1 | nt | 98.9 | 0.95
Cc1ccc(-n2ncc3c2ncn2c(C)nnc32)cc1C | 14.0 | nt | 0.9 | 24.8 | 135.9* | 3.37*
O=C(/C=C/Nc1ccccc1Oc1ccccc1)c1ccco1 | -2.5 | 3.0 | 1 | 0.7 | 111.9 | 1.04
CCOC(=O)c1ccc2nc(C)c(CCC(C)=O)c(Cl)c2c1 | -1.2 | 12.2 | 1 | 53.1 | 129.2* | 1.71
CN(C)c1ccc(/C=N/NC(=O)c2cccc(C(=O)N/N=C/c3ccc(N(C)C)cc3)n2)cc1 | 16.1 | -5.9 | 0.8 | 12.6 | 108.1 | 1.3
Cc1ccc(C(=O)COC(=O)c2cn3ccccc3n2)cc1 | 22.0 | -17.6 | 0.8 | 12.6 | 122.4 | 1.68
Cc1cc(NC(=O)c2ccc3c(c2)OCCO3)ccc1NC(=O)c1ccco1 | 82.4* | 11.1 | 0.2 | 13.9 | 105.4 | 1.48
